Assay results as given in ChEMBL document CHEMBL1629527, “In vitro antifungal activities of bis(alkylpyridinium)alkane compounds against pathogenic yeasts and molds” (Antimicrob Agents Chemother, 2010).

What was measured:
[1] = system: Cryptococcus neoformans; assay: Antifungal activity against Cryptococcus neoformans 05-202523 after 24 to 72 hrs by broth microdilution method; type: functional
In short: (§1)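 Broth microdilution MIC per CLSI M27-A3 (yeasts) or M38-A2 (molds). RPMI 1640 with L-glutamine, without bicarbonate, buffered to pH 7.0 with 0.165 M MOPS. Final test range for the compounds was 0.175–87.5 μM. Incubation at 35°C with visual reading at 24–72 h. MIC was the lowest concentration giving 100% inhibition versus the growth control (azoles 50% or 100%, by organism). Each isolate was run in duplicate in two independent experiments.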

[2] = system: Lichtheimia corymbifera; assay: Antifungal activity against Absidia corymbifera 04-200170 after 24 to 72 hrs by broth microdilution method; type: functional; in short: as §1
[3] = system: Candida parapsilosis; assay: Antifungal activity against Candida parapsilosis 04-202398 after 24 to 72 hrs by broth microdilution method; type: functional; details: Lodderomyces parapsilosis; in short: as §1
[4] = system: Fusarium solani; assay: Antifungal activity against Fusarium solani 04-203102 after 48 to 72 hrs; type: functional
In short: (§2)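 After the broth microdilution MIC read, suspension from every well without visible growth was plated onto Sabouraud dextrose agar and incubated at 35°C, up to 7 days for molds. MFC was taken as the lowest drug concentration with no colonies.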

[5] = system: Aspergillus flavus; assay: Antifungal activity against Aspergillus flavus 05-203758 after 24 to 72 hrs by broth microdilution method; type: functional; in short: as §1
[6] = system: Pichia kudriavzevii; assay: Antifungal activity against Candida krusei ATCC 6258 after 24 to 72 hrs by broth microdilution method; type: functional; in short: as §1
[7] = system: Candida albicans; assay: Antifungal activity against Candida albicans ATCC 10231 after 24 to 72 hrs by broth microdilution method; type: functional; in short: as §1
[8] = system: Aspergillus flavus; assay: Antifungal activity against Aspergillus flavus ATCC 204304 after 24 to 72 hrs by broth microdilution method; type: functional; in short: as §1
[9] = system: Fusarium solani; assay: Antifungal activity against Fusarium solani 04-203102 after 24 to 72 hrs by broth microdilution method; type: functional
In short: (§3)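 Mold isolates subcultured on potato dextrose agar, then tested by CLSI M38-A2 broth microdilution in RPMI 1640 (L-glutamine, no bicarbonate) buffered to pH 7.0 with 0.165 M MOPS. Compounds were dissolved in water and tested at a final 0.175–87.5 μM. Plates were incubated at 35°C. MIC was read visually as the lowest concentration giving 100% inhibition versus the growth control. Each isolate was run in duplicate in two independent experiments.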

[10] = system: Nakaseomyces glabratus; assay: Antifungal activity against Candida glabrata 04-202345 after 24 to 72 hrs by broth microdilution method; type: functional; in short: as §1
[11] = system: Pichia kudriavzevii; assay: Antifungal activity against Candida krusei 04-202328 after 24 to 72 hrs by broth microdilution method; type: functional; in short: as §1
[12] = system: Lichtheimia corymbifera; assay: Antifungal activity against Absidia corymbifera 04-200170 after 48 to 72 hrs; type: functional
In short: (§4)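 CLSI M38-A2 broth microdilution for molds in RPMI 1640 with L-glutamine and no bicarbonate, buffered with 0.165 M MOPS to pH 7.0. Compounds were dissolved in water and tested at 0.175–87.5 μM final, 35°C, up to 7 days. MIC was read visually as 100% inhibition versus growth control. For MFC, clear wells were plated on SDA and the lowest concentration with no colonies taken. Each isolate was run in duplicate, two independent experiments.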

[13] = system: Cunninghamella bertholletiae; assay: Antifungal activity against Cunninghamella bertholletiae 99-12187 after 48 to 72 hrs; type: functional; details: in the assay text read “for up to 7 days” for “after 48 to 72 hrs”
In short: (§5)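 MFC: after the MIC read, 30-μl aliquots from each well without visible growth were plated onto Sabouraud dextrose agar and incubated at 35°C. Reading was at 48–72 h for yeasts and up to 7 days for molds. MFC was the lowest concentration with no colonies.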

[14] = system: Aspergillus fumigatus; assay: Antifungal activity against Aspergillus fumigatus 05-203114 after 24 to 72 hrs by broth microdilution method; type: functional; in short: as §1
[15] = system: Cryptococcus neoformans; assay: Antifungal activity against Cryptococcus neoformans ATCC 90112 after 48 to 72 hrs; type: functional; in short: as §5
[16] = system: Aspergillus fumigatus; assay: Antifungal activity against Aspergillus fumigatus ATCC 204305 after 48 to 72 hrs; type: functional; in short: as §4
[17] = system: Aspergillus flavus; assay: Antifungal activity against Aspergillus flavus ATCC 204304 after 48 to 72 hrs; type: functional; in short: as §5
[18] = system: Scedosporium apiospermum; assay: Antifungal activity against Scedosporium apiospermum 05-203100 after 24 to 72 hrs by broth microdilution method; type: functional; in short: as §3
[19] = Antifungal activity against Exophiala jeanselmei 03-200268 after 24 to 72 hrs by broth microdilution method; type: functional; in short: as §1
[20] = system: Cunninghamella bertholletiae; assay: Antifungal activity against Cunninghamella bertholletiae 99-12187 after 24 to 72 hrs by broth microdilution method; type: functional; in short: as §1
[21] = system: Aspergillus terreus; assay: Antifungal activity against Aspergillus terreus 05-202844 after 48 to 72 hrs; type: functional; in short: as §5
[22] = system: Cryptococcus neoformans; assay: Antifungal activity against Cryptococcus neoformans ATCC 90112 after 24 to 72 hrs by broth microdilution method; type: functional; in short: as §1
[23] = system: Candida parapsilosis; assay: Antifungal activity against Candida parapsilosis ATCC 22019 after 24 to 72 hrs by broth microdilution method; type: functional; details: Lodderomyces parapsilosis; in short: as §1
[24] = system: Cryptococcus gattii species complex; assay: Antifungal activity against Cryptococcus gattii 05-200122 after 24 to 72 hrs by broth microdilution method; type: functional, Cryptococcus bacillisporus; in short: as §1
[25] = Antifungal activity against Paecilomyces lilacinus 05-200601 after 24 to 72 hrs by broth microdilution method; type: functional; details: Purpureocillium lilacinum; in short: as §3
[26] = system: Cryptococcus neoformans; assay: Antifungal activity against Cryptococcus neoformans 05-202523 after 48 to 72 hrs; type: functional; in short: as §5
[27] = system: Aspergillus fumigatus; assay: Antifungal activity against Aspergillus fumigatus ATCC 204305 after 24 to 72 hrs by broth microdilution method; type: functional; in short: as §1
[28] = system: Exophiala spinifera; assay: Antifungal activity against Exophiala spinifera 03-200803 after 24 to 72 hrs by broth microdilution method; type: functional; in short: as §3
[29] = system: Aspergillus fumigatus; assay: Antifungal activity against Aspergillus fumigatus 05-203114 after 48 to 72 hrs; type: functional; in short: as §4
[30] = system: Lomentospora prolificans; assay: Antifungal activity against Scedosporium prolificans 05-203060 after 24 to 72 hrs by broth microdilution method; type: functional; in short: as §3
[31] = system: Rhizopus arrhizus; assay: Antifungal activity against Rhizopus oryzae 05-203111 after 24 to 72 hrs by broth microdilution method; type: functional; in short: as §3
[32] = system: Candida tropicalis; assay: Antifungal activity against Candida tropicalis 04-202361 after 24 to 72 hrs by broth microdilution method; type: functional; in short: as §1
[33] = system: Aspergillus terreus; assay: Antifungal activity against Aspergillus terreus 05-202844 after 24 to 72 hrs by broth microdilution method; type: functional; in short: as §1
[34] = system: Candida parapsilosis; assay: Antifungal activity against Candida parapsilosis 04-202398 after 48 to 72 hrs; type: functional; details: Lodderomyces parapsilosis
In short: (§6)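 CLSI M27-A3 broth microdilution for yeasts in RPMI 1640 with L-glutamine and no bicarbonate, buffered with 0.165 M MOPS to pH 7.0. Compounds were dissolved in water and tested at 0.175–87.5 μM final, 35°C. MIC was read visually at 24–72 h as 100% inhibition versus growth control. For MFC, 30 μl from clear wells went onto SDA at 35°C for 48–72 h, reading the lowest concentration without colonies. Duplicates, two independent runs.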

[35] = system: Candida albicans; assay: Antifungal activity against Candida albicans ATCC 90028 after 24 to 72 hrs by broth microdilution method; type: functional; in short: as §1
[36] = system: Candida parapsilosis; assay: Antifungal activity against Candida parapsilosis ATCC 22019 after 48 to 72 hrs; type: functional; details: Lodderomyces parapsilosis; in short: as §5
[37] = system: Pichia kudriavzevii; assay: Antifungal activity against Candida krusei 04-202328 after 48 to 72 hrs; type: functional; in short: as §6
[38] = system: Rhizopus arrhizus; assay: Antifungal activity against Rhizopus oryzae 05-203111 after 48 to 72 hrs; type: functional; in short: as §2

Row | Compound | MIC [1] [µg/mL] | MIC [2] [µg/mL] | MIC [3] [µg/mL] | MIC [5] [µg/mL] | MIC [6] [µg/mL] | MIC [7] [µg/mL] | MIC [8] [µg/mL] | MIC [9] [µg/mL] | MIC [10] [µg/mL] | MIC [11] [µg/mL] | MIC [14] [µg/mL] | MIC [18] [µg/mL] | MIC [19] [µg/mL] | MIC [20] [µg/mL] | MIC [22] [µg/mL] | MIC [23] [µg/mL] | MIC [24] [µg/mL] | MIC [25] [µg/mL] | MIC [27] [µg/mL] | MIC [28] [µg/mL] | also measured
1 | CCCCC(CCCC)c1cc[n+](CCCCCCCCCCCC[n+]2ccc(C(CCCC)CCCC)c(C)c2)cc1C.[Cl-].[Cl-] | 3.7 | 29.8 | 14.9 | 59.7 | 3.7 | 1.86 | 14.9 | 29.8 | 1.86 | 3.7 | 14.9 | 1.86 | 3.7 | 14.9 | 1.86 | 1.86 | 1.86 | 59.7 | 14.9 | 1.86 | MFC [4]: 59.7 µg/mL; MFC [12]: 59.7 µg/mL; MFC [13]: 29.8 µg/mL; MFC [15]: 3.7 µg/mL; MFC [16]: 29.8 µg/mL; MFC [17]: 59.7 µg/mL; MFC [21]: 14.9 µg/mL; MFC [26]: 7.5 µg/mL; MFC [29]: 59.7 µg/mL; MIC [30]: 3.7 µg/mL; MIC [31]: 3.7 µg/mL; MIC [32]: 1.86 µg/mL; MIC [33]: 3.7 µg/mL; MFC [34]: 29.8 µg/mL; MIC [35]: 1.86 µg/mL
2 | [Cl-].[Cl-].c1ccc(CCCc2cc[n+](CCCCCCCCCCCC[n+]3ccc(CCCc4ccccc4)cc3)cc2)cc1 | 27.9 | > 55.8 | 55.8 | > 55.8 | 13.9 | 1.74 | 55.8 | 27.9 | 0.87 | 13.9 | 13.9 | > 55.8 | 1.74 | 27.9 | 1.74 | 0.87 | 1.74 | > 55.8 | 27.9 | 1.74 | MFC [36]: 1.74 µg/mL; MFC [37]: 27.9 µg/mL; MFC [38]: 1.74 µg/mL; MFC [29]: 55.8 µg/mL; MIC [30]: > 55.8 µg/mL; MIC [31]: 0.87 µg/mL; MIC [32]: 0.87 µg/mL; MIC [33]: 1.74 µg/mL; MFC [34]: > 55.8 µg/mL; MIC [35]: 1.74 µg/mL
